Measured values reported in ChEMBL document CHEMBL4014308, “Amphiphilic Tobramycin-Lysine Conjugates Sensitize Multidrug Resistant Gram-Negative Bacteria to Rifampicin and Minocycline” (J Med Chem, 2017).
≈ marks a conversion by molar mass, not a printed value. Calls of active or inactive are those of the source. The rule behind the calls is not given here.

How the values were obtained:
Type in all cases: functional
[1] = system: Staphylococcus epidermidis; test: Antibacterial activity against methicillin-resistant Staphylococcus epidermidis isolate CAN-ICU 61589 after 18 hrs by microtiter dilution assay; conditions: isolate CAN-ICU 61589, 18 h
Outline: (§1)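 Broth microdilution following CLSI guidelines. An overnight culture was adjusted to 0.5 McFarland in saline, then diluted 1:50 in Mueller-Hinton broth. This inoculum was added in equal volume to 2-fold serial dilutions of agent in MHB and incubated 18 h at 37 °C. MIC was the lowest concentration with no visible growth.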

Pseudomonas aeruginosa [2] = test: Antibacterial activity against Pseudomonas aeruginosa PAO1 after 18 hrs by microtiter dilution assay; conditions: PAO1, 18 h; outline: as §1
Pseudomonas aeruginosa [3] = test: Antibacterial activity against multidrug/extremely drug-resistant/colistin-susceptible Pseudomonas aeruginosa isolate 100036 after 18 hrs by microtiter dilution assay; conditions: isolate 100036, 18 h; outline: as §1
Pseudomonas aeruginosa [4] = test: Antibacterial activity against multidrug/extremely drug-resistant/colistin-susceptible Pseudomonas aeruginosa isolate 101885 after 18 hrs by microtiter dilution assay; conditions: isolate 101885, 18 h; outline: as §1
Pseudomonas aeruginosa [5] = test: Antibacterial activity against multidrug/extremely drug-resistant/colistin-susceptible Pseudomonas aeruginosa isolate P259-96918 after 18 hrs by microtiter dilution assay; conditions: isolate P259-96918, 18 h; outline: as §1
Pseudomonas aeruginosa [6] = test: Antibacterial activity against multidrug/extremely drug-resistant/colistin-susceptible Pseudomonas aeruginosa isolate P262-101856 after 18 hrs by microtiter dilution assay; conditions: isolate P262-101856, 18 h; outline: as §1
Pseudomonas aeruginosa [7] = test: Antibacterial activity against multidrug/extremely drug-resistant/colistin-susceptible Pseudomonas aeruginosa isolate P264-104354 after 18 hrs by microtiter dilution assay; conditions: isolate P264-104354, 18 h; outline: as §1
Pseudomonas aeruginosa [8] = test: Antibacterial activity against multidrug/extremely drug-resistant/colistin-resistant Pseudomonas aeruginosa isolate 91433 after 18 hrs by microtiter dilution assay; conditions: isolate 91433, 18 h; outline: as §1
Pseudomonas aeruginosa [9] = test: Antibacterial activity against multidrug/extremely drug-resistant/colistin-resistant Pseudomonas aeruginosa isolate 101243 after 18 hrs by microtiter dilution assay; conditions: isolate 101243, 18 h; outline: as §1
Staphylococcus aureus [10] = test: Antibacterial activity against Staphylococcus aureus ATCC 29213 after 18 hrs by microtiter dilution assay; conditions: ATCC 29213, 18 h; outline: as §1
Staphylococcus aureus [11] = test: Antibacterial activity against methicillin resistant Staphylococcus aureus ATCC 33592 after 18 hrs by microtiter dilution assay; conditions: ATCC 33592, 18 h; outline: as §1
[12] = system: Staphylococcus epidermidis; test: Antibacterial activity against methicillin-susceptible Staphylococcus epidermidis isolate CANWARD-2008 81388 after 18 hrs by microtiter dilution assay; conditions: isolate CANWARD-2008 81388, 18 h; outline: as §1
Enterococcus faecalis = test: Antibacterial activity against Enterococcus faecalis ATCC 29212 after 18 hrs by microtiter dilution assay; conditions: ATCC 29212, 18 h
Outline: (§2)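 Broth microdilution per CLSI. Overnight culture adjusted to 0.5 McFarland in saline, diluted 1:50 in Mueller-Hinton broth, and added to an equal volume of 2-fold serial compound dilutions in MHB. Incubated 18 h at 37 °C. MIC taken as the lowest concentration with no visible growth.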

Enterococcus faecium = test: Antibacterial activity against Enterococcus faecium ATCC 27270 after 18 hrs by microtiter dilution assay; conditions: ATCC 27270, 18 h; outline: as §2
Streptococcus pneumoniae = test: Antibacterial activity against Streptococcus pneumoniae ATCC 49619 after 18 hrs by microtiter dilution assay; conditions: ATCC 49619, 18 h; outline: as §2
Escherichia coli [13] = test: Antibacterial activity against Escherichia coli ATCC 25922 after 18 hrs by microtiter dilution assay; conditions: ATCC 25922, 18 h; outline: as §1
Escherichia coli [14] = test: Antibacterial activity against gentamicin-resistant Escherichia coli isolate CAN-ICU 61714 after 18 hrs by microtiter dilution assay; conditions: isolate CAN-ICU 61714, 18 h; outline: as §1
Escherichia coli [15] = test: Antibacterial activity against amikacin-resistant Escherichia coli isolate CAN-ICU 63074 after 18 hrs by microtiter dilution assay; conditions: isolate CAN-ICU 63074, 18 h; outline: as §1
Escherichia coli [16] = test: Antibacterial activity against gentamicin/tobramycin/ciprofloxacin-resistant Escherichia coli isolate CANWARD-2011 97615 harboring AAC3-2A after 18 hrs by microtiter dilution assay; conditions: isolate CANWARD-2011 97615, 18 h; outline: as §1
Pseudomonas aeruginosa [17] = test: Antibacterial activity against Pseudomonas aeruginosa ATCC 27853 after 18 hrs by microtiter dilution assay; conditions: ATCC 27853, 18 h; outline: as §2
Pseudomonas aeruginosa [18] = test: Antibacterial activity against gentamicin-resistant Pseudomonas aeruginosa isolate CAN-ICU 62308 after 18 hrs by microtiter dilution assay; conditions: isolate CAN-ICU 62308, 18 h; outline: as §1
Pseudomonas aeruginosa [19] = test: Antibacterial activity against gentamicin/tobramycin-resistant Pseudomonas aeruginosa isolate CANWARD-2011 96846 after 18 hrs by microtiter dilution assay; conditions: isolate CANWARD-2011 96846, 18 h; outline: as §1
[20] = system: Stenotrophomonas maltophilia; test: Antibacterial activity against Stenotrophomonas maltophilia isolate CAN-ICU 62584 after 18 hrs by microtiter dilution assay; conditions: isolate CAN-ICU 62584, 18 h; outline: as §2
Acinetobacter baumannii = test: Antibacterial activity against Acinetobacter baumannii isolate CAN-ICU 63169 after 18 hrs by microtiter dilution assay; conditions: isolate CAN-ICU 63169, 18 h; outline: as §2
Klebsiella pneumoniae = test: Antibacterial activity against Klebsiella pneumoniae ATCC 13883 after 18 hrs by microtiter dilution assay; conditions: ATCC 13883, 18 h; outline: as §2
Pseudomonas aeruginosa [21] = test: Synergistic antibacterial activity against Pseudomonas aeruginosa PAO1 after 18 hrs in presence of minocycline by checkerboard assay
Outline: (§3)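 Checkerboard in MHB: antibiotic diluted along one axis and adjuvant along the other (10 × 7 matrix). Inoculum was a 1:50 dilution in MHB of a 0.5 McFarland saline suspension; incubated 18 h at 37 °C. Each FIC = concentration in the no-growth well divided by the MIC alone; FIC index = sum of both FICs. ≤0.5 synergy, 0.5–4 no interaction, ≥4 antagonism.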

Pseudomonas aeruginosa [22] = test: Synergistic antibacterial activity against Pseudomonas aeruginosa PAO1 after 18 hrs in presence of rifampicin by checkerboard assay; outline: as §3

| SMILES | MIC [1] | MIC (Pseudomonas aeruginosa [2]) | MIC (Pseudomonas aeruginosa [3]) | MIC (Pseudomonas aeruginosa [4]) | MIC (Pseudomonas aeruginosa [5]) | MIC (Pseudomonas aeruginosa [6]) | MIC (Pseudomonas aeruginosa [7]) | MIC (Pseudomonas aeruginosa [8]) | MIC (Pseudomonas aeruginosa [9]) | also measured |
| --- | --- | --- | --- | --- | --- | --- | --- | --- | --- | --- |
| CC(C)(O/N=C(\C(=O)N[C@@H]1C(=O)N2C(C(=O)[O-])=C(C[n+]3ccccc3)CS[C@H]12)c1csc(N)n1)C(=O)O [CEFTAZIDIME] | > 32 µg/mL | 2 µg/mL (≈ 3.66 µM) | 8 µg/mL (≈ 14.6 µM) | 8 µg/mL (≈ 14.6 µM) | 512 µg/mL (≈ 937 µM) | 16 µg/mL (≈ 29.3 µM) | 64 µg/mL (≈ 117 µM) | 256 µg/mL (≈ 468 µM) | 64 µg/mL (≈ 117 µM) | – |
| Cl.Cl.Cl.Cl.Cl.Cl.Cl.NCCCC[C@H](N)C(=O)N(CCCCO[C@@H]1[C@@H](O[C@H]2O[C@H](CO)[C@@H](O)[C@H](N)[C@H]2O)[C@H](N)C[C@H](N)[C@H]1O[C@H]1O[C@H](CN)[C@@H](O)C[C@H]1N)Cc1c2ccccc2c(Cl)c2ccccc12 | 32 µg/mL | > 512 µg/mL | > 512 µg/mL | 256 µg/mL | > 512 µg/mL | > 512 µg/mL | > 512 µg/mL | 32 µg/mL | 256 µg/mL | MIC (Staphylococcus aureus [10]): 64 µg/mL; MIC (Staphylococcus aureus [11]): 64 µg/mL; MIC [12]: 16 µg/mL; MIC (Enterococcus faecalis): > 128 µg/mL; MIC (Enterococcus faecium): > 128 µg/mL; MIC (Streptococcus pneumoniae): > 128 µg/mL; MIC (Escherichia coli [13]): 32 µg/mL; MIC (Escherichia coli [14]): 64 µg/mL; MIC (Escherichia coli [15]): 64 µg/mL; MIC (Escherichia coli [16]): 64 µg/mL; MIC (Pseudomonas aeruginosa [17]): > 128 µg/mL; MIC (Pseudomonas aeruginosa [18]): 64 µg/mL; MIC (Pseudomonas aeruginosa [19]): > 128 µg/mL; MIC [20]: > 128 µg/mL; MIC (Acinetobacter baumannii): > 128 µg/mL; MIC (Klebsiella pneumoniae): 128 µg/mL; Activity (Pseudomonas aeruginosa [21]): inactive; Activity (Pseudomonas aeruginosa [22]): inactive |
| Cl.Cl.Cl.Cl.Cl.Cl.Cl.NCCCC[C@H](N)C(=O)N(CCCCCCCCOC1[C@@H](O[C@H]2O[C@H](CO)[C@@H](O)[C@H](N)[C@H]2O)[C@H](N)C[C@H](N)[C@H]1O[C@H]1O[C@H](CN)[C@@H](O)C[C@H]1N)Cc1c2ccccc2c(Cl)c2ccccc12 (single isomer, unassigned) | 8 µg/mL | 128 µg/mL | 512 µg/mL | 64 µg/mL | 512 µg/mL | 128 µg/mL | 256 µg/mL | 8 µg/mL | 32 µg/mL | MIC (Staphylococcus aureus [10]): 16 µg/mL; MIC (Staphylococcus aureus [11]): 16 µg/mL; MIC [12]: 8 µg/mL; MIC (Enterococcus faecalis): 64 µg/mL; MIC (Enterococcus faecium): 16 µg/mL; MIC (Streptococcus pneumoniae): 128 µg/mL; MIC (Escherichia coli [13]): 16 µg/mL; MIC (Escherichia coli [14]): 32 µg/mL; MIC (Escherichia coli [15]): 128 µg/mL; MIC (Escherichia coli [16]): 32 µg/mL; MIC (Pseudomonas aeruginosa [17]): > 128 µg/mL; MIC (Pseudomonas aeruginosa [18]): 16 µg/mL; MIC (Pseudomonas aeruginosa [19]): 64 µg/mL; MIC [20]: > 128 µg/mL; MIC (Acinetobacter baumannii): > 128 µg/mL; MIC (Klebsiella pneumoniae): > 128 µg/mL; Activity (Pseudomonas aeruginosa [21]): Active; Activity (Pseudomonas aeruginosa [22]): Active |
| CC[C@H]1OC(=O)[C@H](C)[C@@H](O[C@H]2C[C@@](C)(OC)[C@@H](O)[C@H](C)O2)[C@H](C)[C@@H](O[C@@H]2O[C@H](C)C[C@H](N(C)C)[C@H]2O)[C@](C)(O)C[C@@H](C)C(=O)[C@H](C)[C@@H](O)[C@]1(C)O [ERYTHROMYCIN] | – | 256 µg/mL (≈ 349 µM) | 256 µg/mL (≈ 349 µM) | 256 µg/mL (≈ 349 µM) | 256 µg/mL (≈ 349 µM) | 1020 µg/mL (≈ 1400 µM) | 256 µg/mL (≈ 349 µM) | 512 µg/mL (≈ 698 µM) | 1020 µg/mL (≈ 1400 µM) | – |
| CO[C@@H]1[C@@H](OC(N)=O)[C@@H](O)[C@H](Oc2ccc3c(O)c(NC(=O)c4ccc(O)c(CC=C(C)C)c4)c(=O)oc3c2C)OC1(C)C [NOVOBIOCIN] | – | 1020 µg/mL (≈ 1670 µM) | – | – | – | – | – | – | – | – |
| O=C(O)c1cn(C2CC2)c2cc(N3CCNCC3)c(F)cc2c1=O [CIPROFLOXACIN] | – | – | 64 µg/mL (≈ 193 µM) | 32 µg/mL (≈ 96.6 µM) | 128 µg/mL (≈ 386 µM) | 32 µg/mL (≈ 96.6 µM) | 32 µg/mL (≈ 96.6 µM) | – | – | – |
| O=C(N[C@H](CO)[C@H](O)c1ccc([N+](=O)[O-])cc1)C(Cl)Cl [CHLORAMPHENICOL] | – | 64 µg/mL (≈ 198 µM) | > 512 µg/mL | 512 µg/mL (≈ 1580 µM) | 512 µg/mL (≈ 1580 µM) | 1020 µg/mL (≈ 3170 µM) | 1020 µg/mL (≈ 3170 µM) | 16 µg/mL (≈ 49.5 µM) | 4 µg/mL (≈ 12.4 µM) | – |
